RORA act: RORA (human) activation; P35398; CHO-K1 Gal4-RORA LBD luciferase reporter, luminescence; percent increase over mock-subtracted basal signal; activation, % at 10 µM; 65,000 compounds, 1.5% hits; AID 560;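 active = activation above the mean of all tested compounds plus 3 SD, cut at about 49% in these data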;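 also: 0% = DMSO-treated RORA cells and 100% = added signal equal to DMSO minus mock-transfected cells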
Jurkat viability: reduces viability or proliferation of Jurkat cells. inhibition, % at 4 µM. Jurkat E6.1 viability, ATP luminescence, 48 h. 56,000 compounds, 1.2% hits;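 active = inhibition above the mean inhibition of all tested compounds plus 3 SD, cut at about 28% in these data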
SF-1 act: activates the human nuclear receptor SF-1 | activation, % at 10 µM | 65,000 compounds, 1.9% hits | Q13285 | CHO-K1 Gal4-SF-1 LBD luciferase reporter; % increase over DMSO SF-1-specific signal;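 active = activation above the mean activation of all tested compounds plus 3 SD, cut at about 50% in these data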
Target sequence (Q13285 whole entry, looked up, the tested form may be a part): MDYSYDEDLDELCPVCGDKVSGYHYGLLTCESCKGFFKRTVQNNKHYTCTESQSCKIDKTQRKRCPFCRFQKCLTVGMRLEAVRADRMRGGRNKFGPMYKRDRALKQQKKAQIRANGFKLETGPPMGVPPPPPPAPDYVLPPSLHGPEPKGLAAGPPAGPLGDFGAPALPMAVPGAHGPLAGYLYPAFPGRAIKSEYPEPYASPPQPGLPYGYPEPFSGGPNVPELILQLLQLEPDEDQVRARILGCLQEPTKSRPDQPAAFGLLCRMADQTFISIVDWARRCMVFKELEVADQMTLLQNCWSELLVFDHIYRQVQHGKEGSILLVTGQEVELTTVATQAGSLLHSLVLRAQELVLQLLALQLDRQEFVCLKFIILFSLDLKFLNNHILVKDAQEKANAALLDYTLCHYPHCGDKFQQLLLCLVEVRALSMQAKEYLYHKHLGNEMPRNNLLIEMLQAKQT
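Assay system: CHO-K1 cells co-transfected with Gal4 DBD–human SF-1 LBD, 5xGal4 luciferase reporter; doses: 10 µM only; incubation: 20 h compound exposure at 37 °C after 1 h cell settling; signal: luciferase light emission; evaluation: percent activation versus DMSO; repeats: one test per compound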
MT1-MMP txn act: activates MT1-MMP transcription. HT1080 MT1-MMP promoter luciferase reporter, luminescence, overnight; stronger effect = higher value. activation factor at 10 µM. 86,000 compounds, 0.16% hits. AID 750;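 active = activation factor of at least 2 for MT1-MMP transcription at 10 µM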
HEK293 NFkB inh: lowers PMA/ionomycin-induced NF-kB signal in HEK293 cells; HEK-293 NF-kB luciferase reporter, luminescence; inhibition, % at 3 µM; 62,000 compounds, 0.21% hits; AID 465;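 active = inhibition above the mean of all tested compounds plus 3 SD, cut at about 40% in these data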;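 also: 0% = stimulated DMSO wells and 100% = 10 µM reference inhibitor 5653914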
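Timing: 1 h pretreatment, 16 h stimulation, 37 °C; system: HEK-293 cells with stable firefly luciferase reporter driven by four HIV NF-kB elements; doses: 3 µM once, 0.30% DMSO; measured by: luciferase luminescence; control set: DMSO and 10 µM reference inhibitor; repeats: single test; reagent: PMA plus ionomycin mix as NF-kB-activating stimulus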
* marks the source's active call; other numbers are inactive results; nt = not tested or not shown. The list is not random: actives were taken first. Their share in the collection is about 2.9%.

SMILES	RORA act	Jurkat viability	SF-1 act	MT1-MMP txn act	HEK293 NFkB inh
CCOC(=O)CCS(=O)(=O)c1nc(-c2ccccc2)cc(C(F)(F)F)n1	-37	68*	-26	nt	10
c1ccc2c(-c3nc(-c4ccncc4)no3)cccc2c1	25	1	74*	1.5	-8
CCOC(=O)N1CCN(C(=O)CCSc2ccccc2)CC1	45	nt	48	1.2	-6
O=C(Nc1nnc(CCc2ccccc2)s1)c1ccco1	54*	-4	32	1.3	1
COc1ccc(-c2nc(-c3ccccc3OC)no2)cc1OC	56*	1	44	1.6	1
O=C(Nc1ccc2nc(-c3ccc(Br)o3)[nH]c2c1)c1ccco1	55*	2	30	1.3	4
Fc1ccc(NCc2cn3ccccc3n2)cc1	20	-1	47	1.5	-6
O=C(O)c1cc(C(F)(F)F)nc2c(C(F)(F)F)cccc12	nt	nt	nt	1.2	nt
NC(=O)c1cc2ccc(O)cc2oc1=Nc1ccccc1	32	11	17	1.2	2
COc1ccc(CNC(=O)c2cc3c(C)nc4ccccc4c3o2)c(OC)c1	-55	60*	-42	1.1	17
CC1(C)C(=O)C2(CCCCC2)C(=O)OC1c1ccc(O)cc1 (centres undefined)	-14	-1	-23	1.1	20
O=S(=O)(NC1CCCC1)c1cccc(S(=O)(=O)N2CCC(n3nnc4ccccc43)CC2)c1	-7	10	-7	1.1	1
COc1ccc(-c2nsc3c(N4CCN(C(=O)c5ccco5)CC4)ncnc23)cc1	24	-7	17	1.5	8
Cc1ccc(-n2nc(C)cc2NC(=O)c2ccc(C)s2)cc1	nt	nt	nt	1.2	nt
O=C(CCN1CCOCC1)c1ccc2c(c1)OCCO2	nt	nt	nt	1.2	nt
Oc1cc(NCc2cccnc2)ccc1-c1nc2ccccc2o1	61*	1	38	1.7	-24
COc1ccc(CNC(=O)[C@H](C)[C@H]2C[C@]2(C)[C@H](NC(=O)OCc2ccccc2)c2ccccc2)cc1OC	nt	nt	nt	1.2	nt
COC(=O)c1c(S(=O)(=O)NCc2ccccc2)sc(C(=O)O)c1C	nt	nt	nt	1.2	nt
CCN(CC)CCN1C(=O)C(=O)/C(=C(/O)c2cnn(-c3ccccc3)c2C)C1c1ccc(C)o1 (centres undefined)	nt	nt	nt	1.5	nt
CC1=CC(C)(C)Nc2ccc(OC(=O)CN3C(=O)CCC3=O)cc21	-15	-3	-14	nt	40*
CC1=C(C(=O)OCc2ccc3c(c2)OCO3)C(c2ccccc2)NC(=O)N1 (centres undefined)	-17	38*	-13	1	37
N=c1c2c(n(Cc3ccccc3)c3c1CCC3)CCC2	-32	64*	1	1.2	7
CCOc1cc(-c2nc(-c3ccccc3OC)no2)cc(OCC)c1OCC	-7	1	-1	1.2	17
C=COC(=O)CSc1nc(-c2cccs2)ccc1C#N	40	nt	69*	1.4	nt
Cc1cc(NC(=O)CSc2nnc3c(C)cc4c(C)ccc(C)c4n23)no1	30	90*	31	0.7	19
SMILES	RORA act	Jurkat viability	SF-1 act	MT1-MMP txn act	HEK293 NFkB inh
COc1cccc(C(=O)Nc2cccc(SC)c2)c1	51*	-6	81*	1.1	-19
COc1ccc(CCNC(=O)c2ccc(CN3CCOCC3)cc2)cc1	-4	nt	3	0.9	10
O=C1c2ccccc2C(=O)N1CCOc1ccccc1	nt	nt	nt	2.1*	nt
CCc1nnc2c3cnn(-c4ccccc4)c3ncn12	83*	2	1	1.6	6
COc1ccc(-c2csc(NCc3ccco3)n2)cc1C	49*	5	80*	1.5	-3
CCOC(=O)C1=C(C)N(CCCC(=O)O)C(=O)NC1c1cc2ccccc2c2ccccc12 (centres undefined)	nt	nt	nt	1.2	nt
O=C(NCCc1ccccc1)c1cccnc1N1CCCCCC1	-26	-4	-6	1.1	10
C=CCNC1=C(Cl)C(=O)N(c2ccccc2Cl)C1=O	24	0	3	1.1	-2
Clc1ccc(C2=Nn3c(nnc3-c3n[nH]c4c3CCC4)SC2)cc1	-17	92*	-9	1.2	38
Nc1nc(NC(=O)c2cccs2)nn1-c1ccccc1	38	nt	77*	1.3	nt
CN(C)CCCNC(=O)/C(=N\O)c1ccccc1	nt	nt	nt	1.1	nt
COC(=O)c1ccc(Oc2nc(C)cc(Oc3ccccc3)n2)cc1	8	-14	-4	0.8	9
CCOC(=O)CSC1=C(C#N)C(c2ccc(C)s2)CC(=O)N1 (centres undefined)	54*	86*	26	0.5	23
c1ccc(OCc2nc(-c3ccccc3)no2)cc1	40	0	56*	1.6	4
Fc1cccc(NCc2cn3ccccc3n2)c1	45	2	72*	1.1	-54
O=C(O)c1ccc(CS(=O)(=O)c2cccc(C(F)(F)F)c2)o1	-3	-3	-10	0.9	7
Cc1cnc(NC(=O)CSc2nnc(-c3ccccc3)o2)s1	21	-2	88*	1.2	-25
c1csc(-c2csc3nc(CN4CCOCC4)nc(NCc4ccc5c(c4)OCO5)c23)c1	-1	7	-7	1.1	9
CCOC(=O)c1ccc(CNC(=O)Cn2nnc(-c3ccc(C)cc3)n2)o1	-13	-4	-8	1	13
O=C(CCSc1nc(-c2ccco2)cc(C(F)(F)F)n1)Nc1ccc2c(c1)OCO2	16	10	-2	1.2	15
N#CC1=C(N)Oc2cc(N)ccc2C1C1CCCCC1 (centres undefined)	8	84*	22	1.1	19
O=C(NCCc1ccccc1)/C(=N\O)c1ccccc1	14	nt	64*	1.8	nt
CC(C)(C)c1ccc(-c2noc(CCC(N)=O)n2)cc1	-88	-5	-88	nt	86*
C=CCNc1ncnc2c1cnn2-c1cccc(C)c1	55*	6	42	1.2	-19
Nn1c(Nc2ccccc2)nc2ccccc21	50*	0	42	1.4	-7
SMILES	RORA act	Jurkat viability	SF-1 act	MT1-MMP txn act	HEK293 NFkB inh
Nc1ccc(O)c(-c2nc3ccccc3s2)c1	22	0	40	2.1*	-7
COc1cccc(C(=O)/C=C/Nc2cc(C)ccc2O)c1	22	64*	56*	1.5	-1
CCCCn1c(-c2nonc2N)nc2ccccc21	nt	nt	nt	1.2	nt
COC(=O)c1cccc(C23CC4(C2)[C@H](CN(Cc2cccnc2)[C@@H]4c2ccccc2)C3c2ccc(C(F)(F)F)cc2)c1 (some centres undefined)	nt	nt	nt	1	nt
CCn1c(C)nc2cc(C(=O)NNS(=O)(=O)c3c(C)c(C)cc(C)c3C)ccc21	nt	nt	nt	1.2	nt
CCOc1ccc(C(=O)Nc2ccc(Cl)cn2)cc1Cl	86*	10	49	1.4	-39
c1ccc(-c2noc(-c3ccncc3)n2)nc1	35	10	14	1.1	-36
Cc1ccc(-n2ncc3c(NCc4ccccc4)ncnc32)cc1	61*	0	62*	1.4	-24
CCOC(=O)N1CCN(C(=O)C(NS(=O)(=O)c2cccc3nsnc23)c2ccccc2)CC1 (centres undefined)	-5	8	-6	1.1	16
O=C(NCCc1cn2ccsc2n1)C1CCCCC1	-9	4	1	1.1	5
